Test [1] is described as follows: inhibitors of TNFa-induced NFkB p65 translocation, primary screen, imaging, HUVEC, MLSMR starter and 10KST1 sets (AID 438;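 active = inhibition above 20% together with a positive visual image hit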;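 also: compound added about 3h40 before a 20 min TNFalpha stimulation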;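 as to inhibition: signal is the nuclear over cytoplasmic p65 intensity ratio per well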). The note with it: HUVEC TNFa-induced p65 nuclear translocation; cell count: measured here: nuclei count (cytotoxicity indicator), at 2.08 µM; inhibition: at 2 µM, stronger effect = higher value, 0% TNFa-plus-vehicle, 100% no-TNFa wells.
Test [2] is described as follows: inhibitors of E-selectin induction by TNFa, primary screen, imaging, HUVEC, immunofluorescence, MLSMR starter and 10KST1 sets (AID 487;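 active = visually confirmed hit in the image check and inhibition above 20%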;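 as to inhibition: signal is fraction of cell area covered by stained E-selectin grains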;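 as to nuclei count: 100% = median nuclei count of all wells on the same plate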). The note with it: HUVEC TNFalpha-induced E-selectin immunofluorescence imaging, at 2 µM; inhibition: stronger effect = higher value; nuclei count: measured here: cell number, toxicity.
Test [3] can be described thus: DUSP6 inhibitors restoring Erk phosphorylation by chemical complementation, primary imaging in DUSP6-transfected HeLa (AID 609).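 As to inhibition: phospho-Erk level distribution per well compared with pooled transfected vehicle control wells.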 The note with it: HeLa MKP-3 transfected, phospho-Erk imaging KS statistic, at 10 µM, cells stimulated with TPA for 15 min.
In test [4] the target is Dual specificity protein phosphatase 6 (Homo sapiens) (UniProt Q16828). Described as above. The note with it: HeLa MKP-3 transfected, phospho-Erk imaging KS statistic; at 10 µM; stronger effect = higher value; cells stimulated with TPA for 15 min.
The target in test [5] is Voltage-gated potassium channel subunit beta-2 (Rattus norvegicus) (UniProt P62483). Put plainly: KvBeta enzyme negative modulators, primary screen, biochemical, NADPH fluorescence (AID 622;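 active = fluorescence slope higher than the sample average by over 3 SD, cut at about -0.22 in these data, passing the limit was not always enough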;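 also: slope of raw intensity against log time taken from 70 to 1610 s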). The note with it: recombinant KvBeta, 4-cyanobenzaldehyde reduction, at 10 µM, stronger effect = higher value.
For test [6] the target is unchanged. Put plainly: KvBeta positive modulators, primary screen, biochemical, NADPH fluorescence (AID 623;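 active = NADPH fluorescence slope more negative than the mean of all samples by about 3 SD, 99.7% confidence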;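 also: fluorescence intensity change per second fitted from 20 to 320 s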). The note with it: Recombinant KvBeta, NADPH fluorescence decrease slope, 10 min; at 10 µM; stronger effect = lower value.
Test [7] deals with Muscarinic acetylcholine receptor M4 (Homo sapiens) (UniProt P08173). Put plainly: compounds altering M4/GIRK thallium flux, either direction, primary screen, M4 allosteric agonist project, cell-based, HEK293 M4/GIRK, BTC-AM (AID 625;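 active = fluorescence slope after compound addition differing from the mean of all tested samples at 99.7% confidence, mostly higher but some lower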;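 also: thallium influx through GIRK channels coupled to M4 in HEK293 cells with BTC-AM dye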). The note with it: at 10 µM, actives lie on both sides. Summed up: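 Material: HEK293 cells with M4 receptor and GIRK channels; Times: cells overnight at 37 °C, BTC-AM loading 1 h, reads 2 min total; Technique: kinetic BTC-AM fluorescence sampled at 1 Hz, 10 s pre-addition baseline; Read-out basis: slope over 15–24 s of trace normalized to starting intensity; Controls: carbachol positive, DMSO negative.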

A short description of test [8]: inhibitors of larval lipid processing in zebrafish, primary screen, whole organism, PED6 fluorescence, gall bladder and intestine (AID 686;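 active = a full or partial loss of lipid-probe fluorescence in the fish gall bladder, intestine or both, judged by eye; inactive = no fluorescence loss, or compound toxic to the fish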;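 also: larvae 5 to 7 days old with five fish per well; signal comes from phospholipase A2 cleavage of quenched PED6 carried via bile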). The note with it: Zebrafish larvae PED6 lipid processing, fluorescence scoring; screened at 20 µM (by protocol). The essentials:
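Incubation: overnight exposure of larvae to compound plus PED6 / Test system: live zebrafish larvae aged 5-7 days, whole organism / Amount: 5 larvae per well / Read-out basis: visual per-well fluorescence inhibition score / Signal: visual fluorescence microscopy scoring of gall bladder, gut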

A short description of test [9]: inhibitors of Chlamydomonas gravitaxis, primary screen, whole organism, Chlamydomonas reinhardtii, WT vs cilia-less mutant, absorbance, 96-well (AID 463189;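 active = inhibition at or above 50% relative to wild type and mutant plate controls; inactive = inhibition below 50%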;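 also: 0% = wild type cc124 cells in DMSO and 100% = ciliumless bld1 mutant cells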). The note with it: OD600 absorbance, 2 days, at 10 µM, stronger effect = higher value.
The mark [10] stands for this setting: measured here: cell density z-score.
[11] abbreviates: measured here: nuclear c-Myc green intensity z-score.
[12] abbreviates: measured here: nuclear pErk red intensity z-score, stronger effect = higher value.

Activity calls are given as the source filed them.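 The calls were made as follows, unless noted: active = compounds giving at least 50% inhibition in the cell-based MKP-3 phosphatase rescue imaging test; inactive = the rest.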

Voltage-gated potassium channel subunit beta-2 (Rattus norvegicus), sequence (P62483 whole entry, looked up): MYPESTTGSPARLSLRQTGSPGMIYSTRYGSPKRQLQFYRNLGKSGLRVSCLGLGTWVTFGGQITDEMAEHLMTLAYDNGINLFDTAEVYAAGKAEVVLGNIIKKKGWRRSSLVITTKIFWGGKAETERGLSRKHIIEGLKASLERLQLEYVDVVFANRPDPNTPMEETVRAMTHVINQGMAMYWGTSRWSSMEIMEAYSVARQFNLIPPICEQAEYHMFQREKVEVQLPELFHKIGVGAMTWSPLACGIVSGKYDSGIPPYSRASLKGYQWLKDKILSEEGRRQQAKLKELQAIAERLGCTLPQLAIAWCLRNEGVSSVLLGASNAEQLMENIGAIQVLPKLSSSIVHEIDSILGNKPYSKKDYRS
Dual specificity protein phosphatase 6 (Homo sapiens), sequence (Q16828 whole entry, looked up): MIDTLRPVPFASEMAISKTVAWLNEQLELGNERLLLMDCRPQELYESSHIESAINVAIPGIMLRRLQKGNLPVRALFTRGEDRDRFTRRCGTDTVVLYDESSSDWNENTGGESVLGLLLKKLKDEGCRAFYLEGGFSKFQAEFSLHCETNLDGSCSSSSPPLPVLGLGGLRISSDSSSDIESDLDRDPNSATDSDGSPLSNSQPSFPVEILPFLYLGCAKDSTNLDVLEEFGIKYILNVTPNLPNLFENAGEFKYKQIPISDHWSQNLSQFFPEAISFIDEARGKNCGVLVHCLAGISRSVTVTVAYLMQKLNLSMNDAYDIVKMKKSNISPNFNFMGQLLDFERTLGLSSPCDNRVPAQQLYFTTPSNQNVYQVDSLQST
Muscarinic acetylcholine receptor M4 (Homo sapiens), sequence (P08173 whole entry, looked up): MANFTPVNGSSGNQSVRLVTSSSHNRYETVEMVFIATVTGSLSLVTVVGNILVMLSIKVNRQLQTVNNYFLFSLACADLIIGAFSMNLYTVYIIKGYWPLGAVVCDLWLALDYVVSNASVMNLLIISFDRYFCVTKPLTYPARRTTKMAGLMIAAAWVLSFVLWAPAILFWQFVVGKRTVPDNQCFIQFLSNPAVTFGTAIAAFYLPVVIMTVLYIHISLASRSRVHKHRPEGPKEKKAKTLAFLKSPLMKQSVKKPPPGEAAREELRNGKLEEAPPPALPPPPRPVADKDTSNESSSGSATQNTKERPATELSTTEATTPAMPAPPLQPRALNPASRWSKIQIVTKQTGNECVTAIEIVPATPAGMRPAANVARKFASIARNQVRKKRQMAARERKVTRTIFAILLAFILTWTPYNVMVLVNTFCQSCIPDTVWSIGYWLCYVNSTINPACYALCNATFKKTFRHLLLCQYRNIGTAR

Take `COc1ccc(OC)c(NS(=O)(=O)c2ccc(N3CCCC3=O)cc2)c1`: in test [1], the cell count came to 645. In addition, the inhibition in test [1] is 24% (active); in test [2] it was -344% (inactive); in [4], -3.97% (inactive); in test [9], 14% (inactive). Moreover, in test [2], the nuclei count amounted to 139%. Besides, the results for the z-score in test [3] (setting [10]), in test [3] (setting [11]) and in test [3] (setting [12]) were 1.32, -0.903 and -0.414, respectively. Besides, the fluorescence slope in [5] was -0.465 (inactive); in [7] it was 0.00599 (inactive). Besides, the NADPH fluorescence slope in [6] is -0.000177 (inactive). Moreover, the compound was classed as inactive in test [8].
`CC(C)Cc1nc(N2CCOCC2)c(C#N)c2c1COC(C)(C)C2`: the cell count in test [1] was 584. Moreover, the inhibition in test [1] is -7% (inactive); in [2] it was -84.6% (inactive); in test [4], -2.09% (inactive); in test [9], 3.97% (inactive). Further, the nuclei count in [2] turned out to be 146%. Also, the z-score in test [3] (setting [10]) is -0.646; in test [3] (setting [11]), 0.861; in test [3] (setting [12]) it was 0.329. Also, the fluorescence slope in [5] is -0.405 (inactive); in test [7], 0.00418 (inactive). Further, in test [6], the NADPH fluorescence slope was -3.3e-05 (inactive). Moreover, the compound was called inactive in test [8].
For `COC(=O)/C=c1/s/c(=C(\C#N)C(=O)NCc2ccco2)n(-c2ccccc2)c1=O`, the cell count in test [1] was 395. Further, the inhibition in [1] is 0.2% (inactive); in test [2], -54.5% (inactive); in [4], 1.48% (inactive); in test [9] it was 45.7% (inactive). In addition, the nuclei count in test [2] is 129%. Moreover, the z-score was -0.296 in [3] (setting [10]), -0.55 in test [3] (setting [11]) and -0.453 in test [3] (setting [12]). In addition, the fluorescence slope in [5] was -0.455 (inactive); in test [7], 0.00374 (inactive). In addition, the NADPH fluorescence slope in [6] is -3.8e-05 (inactive). The compound was called inactive in test [8].
Turning to `Cn1ncc2nc[nH]c(=O)c21`, the cell count in test [1] turned out to be 709. The inhibition in test [1] was 2% (inactive); in [2] it was -49.9% (inactive); in test [4] it was 5.95% (inactive); in test [9] it was 30.9% (inactive). The nuclei count in [2] came out at 110%. Further, the z-score was -0.739 in [3] (setting [10]), -0.543 in [3] (setting [11]) and 1.26 in [3] (setting [12]). Further, the figures for the fluorescence slope in test [5] and in test [7] were -0.579 (inactive) and 0.006 (inactive), respectively. In addition, in test [6], the NADPH fluorescence slope is -3.5e-05 (inactive). Moreover, the result in [8] was inactive.
As for `COc1ccc(/C(O)=C2/C(=O)C(=O)N(CCCN(C)C)C2c2ccccc2)cc1Cl` (stereo unspecified), in [1], the cell count worked out at 690. In addition, the inhibition was -2% (inactive) in test [1], -71.3% (inactive) in test [2], 4.25% (inactive) in test [4] and 20.4% (inactive) in test [9]. The compound also registered a nuclei count in [2] of 159%. For the same compound, the z-score in [3] (setting [10]) is 0.886; in [3] (setting [11]) it was -1.15; in [3] (setting [12]), 1.23. The fluorescence slope in [5] is -0.452 (inactive); in test [7] it was 0.00499 (inactive). In addition, the NADPH fluorescence slope in test [6] is -6.6e-05 (inactive). Besides, the result in test [8] was inactive.
Regarding `COc1ccc(CN(C)CCc2ccccn2)c(OC)c1OC`, the cell count in test [1] was 494. The inhibition in test [1] is -4.5% (inactive); in test [2] it was -90.8% (inactive); in test [4] it was -3.95% (inactive); in [9], 18.3% (inactive). In addition, in test [2], the nuclei count worked out at 151%. In addition, the z-score in test [3] (setting [10]) is -1.25; in [3] (setting [11]) it was -0.772; in test [3] (setting [12]) it was 0.512. The fluorescence slope in test [5] is -0.419 (inactive); in [7], 0.00521 (inactive). Further, the NADPH fluorescence slope in test [6] is -3.4e-05 (inactive). Moreover, the outcome in test [8] was inactive.
As to `CCc1nc(NCCN2CCOCC2)c(C#N)c2c1CCCC2`, the cell count in [1] stood at 358. The inhibition in test [1] was -2.8% (inactive); in [2] it was -19.6% (inactive); in test [4] it was 11.4% (inactive); in [9] it was 30.2% (inactive). In addition, the nuclei count in test [2] came to 79.7%. The z-score was -0.865 in [3] (setting [10]), 0.944 in test [3] (setting [11]) and 0.38 in test [3] (setting [12]). Moreover, the fluorescence slope in [5] was -0.595 (inactive); in test [7] it was 0.00436 (inactive). In addition, the NADPH fluorescence slope in [6] was 4.1e-06 (inactive). In addition, the compound was called inactive in test [8].
For `N#Cc1nc(-c2cccs2)oc1NCc1ccccc1`, the cell count in [1] is 712. In addition, the inhibition is 0.5% (inactive) in [1], -23.3% (inactive) in test [2], -7.67% (inactive) in test [4] and 7.94% (inactive) in [9]. Further, the nuclei count in [2] turned out to be 148%. Moreover, the values for the z-score in test [3] (setting [10]), in test [3] (setting [11]) and in test [3] (setting [12]) were 0.919, 1.11 and 0.281, respectively. Besides, the fluorescence slope was -0.329 (inactive) in test [5] and 0.00659 (inactive) in test [7]. The NADPH fluorescence slope in test [6] was -2.5e-05 (inactive). In [8], the result was inactive.
`COc1ccc(N2C(=O)C3C(C2=O)C2C=CC3C23CC3)c(OC)c1` (stereo unspecified): the cell count in [1] was determined as 517. The inhibition in [1] was -4.2% (inactive); in test [2], 41.1% (inactive); in test [4] it was 11.9% (inactive); in test [9], 24.5% (inactive). For the same compound, the nuclei count in test [2] was found to be 197%. Also, the z-score in [3] (setting [10]) is 0.465; in test [3] (setting [11]), -0.843; in test [3] (setting [12]), 1.05. The results for the fluorescence slope in test [5] and in [7] were -0.422 (inactive) and 0.00475 (inactive), respectively. The NADPH fluorescence slope in test [6] was -4.3e-05 (inactive). For the same compound, the compound was classed as inactive in test [8].
Consider `CC1(C)Cc2c(c(N3CCOCC3)nc3snc(Br)c23)CO1`, for which, in test [1], the cell count came out at 489. In addition, the inhibition in test [1] was -4.5% (inactive); in [2], -99.5% (inactive); in test [4] it was 5.42% (inactive); in [9], 2.33% (inactive). Further, the nuclei count in test [2] came to 130%. Further, the z-score is -1.77 in test [3] (setting [10]), 2.53 in [3] (setting [11]) and -2.36 in [3] (setting [12]). Moreover, the fluorescence slope in test [5] was -0.502 (inactive); in test [7], 0.00473 (inactive). In addition, in test [6], the NADPH fluorescence slope is -1.8e-05 (inactive). In [8], the call was inactive.
For `COc1cccc(C2=CC(c3ccc(N(C)C)cc3)n3nnnc3N2)c1` (stereo unspecified), the cell count in test [1] amounted to 525. Besides, the inhibition in test [1] is 0.8% (inactive); in test [2], 27.7% (inactive); in test [4] it was 9.91% (inactive); in [9], -6.32% (inactive). The nuclei count in test [2] turned out to be 156%. Also, the z-score was -0.234 in test [3] (setting [10]), 1.06 in test [3] (setting [11]) and 0.0937 in [3] (setting [12]). The fluorescence slope is -0.33 (inactive) in test [5] and 0.00494 (inactive) in [7]. For the same compound, the NADPH fluorescence slope in test [6] was -3.6e-05 (inactive). Besides, the compound was classed as inactive in test [8].
As to `N#Cc1nc(-c2cccs2)oc1NCc1ccccc1Cl`, the cell count in [1] was found to be 657. Moreover, the inhibition in [1] is 3.4% (inactive); in test [2], -84% (inactive); in [4], 1.63% (inactive); in test [9], -1.01% (inactive). Besides, the nuclei count in [2] stood at 107%. In addition, the z-score in [3] (setting [10]) was -2.24; in test [3] (setting [11]), 1.03; in test [3] (setting [12]), 1.6. The fluorescence slope is -0.513 (inactive) in [5] and 0.00761 (inactive) in test [7]. Besides, in test [6], the NADPH fluorescence slope was -3.2e-05 (inactive). Moreover, the call in test [8] was inactive.

What is called inhibition is the change of the read-out against control, counted positive when it falls.

Values taken from PubChem BioAssay.
